Test results: ChEMBL document CHEMBL5257098, “Development and Characterization of Fluorescent Probes for the G Protein-Coupled Receptor 35” (ACS Med Chem Lett, 2023)
Calls of active or inactive are those of the source. The rule behind the calls is not given here.

Experiments:
[1] = molecular target: T1, G-protein coupled receptor 35 (Homo sapiens, UniProt Q9HC97); assay: Agonist activity at GPR-35 in human HT-29 cells assessed as desensitization of zaprinast induced DMR response incubated for 1 hr followed by zaprinast stimulation; type: cell-based
[2] = molecular target: T1, G-protein coupled receptor 35; assay: Agonist activity at GPR-35 in human HT-29 cells by DMR assay; type: cell-based
In short: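 Label-free DMR was recorded in HT-29 cells endogenously expressing GPR35 across a range of probe concentrations. EC50 was taken from concentration–response curves. Values are mean ± SD of two independent measurements, each with four replicates.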

[3] = molecular target: T1, G-protein coupled receptor 35; assay: Binding affinity to Nluc-fused human GPR35 expressed in CHO-K1 cells using furimazine as substrate incubated for 30 mins in presence of zaprinast followed by substrate addition by […] equilibrium binding assay; type: cell-based
In short: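 CHO-K1 cells were transfected with human GPR35 carrying an N-terminal nano-luciferase tag. Fluorescent probes were added at varying concentrations for saturation BRET binding. […] Kd was derived from the data. Values are mean ± SD of three independent measurements, each in triplicate.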

[4] = molecular target: T1, G-protein coupled receptor 35; assay: Agonist activity at human GPR-35 over expressed in CHO-K1 cells incubated for 1 hr followed by zaprinast stimulation by DMR assay; type: cell-based; conditions: filed as agonist
[5] = molecular target: T1, G-protein coupled receptor 35; assay: Agonist activity at GPR-35 in human HT-29 cells assessed as DMR response in presence of ML-145
[6] = molecular target: T1, G-protein coupled receptor 35; assay: Agonist activity at GPR-35 in human HT-29 cells incubated for 1 hr by DMR assay; type: cell-based
[7] = molecular target: T1, G-protein coupled receptor 35; assay: Competitive binding affinity to Nluc-fused human GPR35 expressed in CHO-K1 cells assessed as inhibition constant using furimazine as substrate incubated for 30 mins followed by substrate addition by in presence of 10-(4-(2-(4-(4-((2,8-dicarboxy-6-hydroxy-10-methylpyrido[3,2-g]quinolin-4-yl)oxy)butyl)-1H-1,2,3-triazol-1-yl)ethoxy)phenyl)-5,5-difluoro-2,7,9-trimethyl-5H-imidazo[1,2-c]pyrrolo[2,1-f][ …; type: cell-based
[8] = molecular target: T1, G-protein coupled receptor 35; assay: Reversible binding affinity to Nluc-fused human GPR35 expressed in CHO-K1 cells using furimazine as substrate incubated for 10 mins followed by addition of ML145 by kinetic assay; type: cell-based; conditions: filed as agonist
In short: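 Kinetic BRET binding used CHO-K1 cells expressing NLUC-tagged human GPR35. The BRET emission ratio was followed after adding probe (5 nM). 10 min later, ML-145 (10 μM) was added to dissociate the probe.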

T1 sequence (Q9HC97 whole entry): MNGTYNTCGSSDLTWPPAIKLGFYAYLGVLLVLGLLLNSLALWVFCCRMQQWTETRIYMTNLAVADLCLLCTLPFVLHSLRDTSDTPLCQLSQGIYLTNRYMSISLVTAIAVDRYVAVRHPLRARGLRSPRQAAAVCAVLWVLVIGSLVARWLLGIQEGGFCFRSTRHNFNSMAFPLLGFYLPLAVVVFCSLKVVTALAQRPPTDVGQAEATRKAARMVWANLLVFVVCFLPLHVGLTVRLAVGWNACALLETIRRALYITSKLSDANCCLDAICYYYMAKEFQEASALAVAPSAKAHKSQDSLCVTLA

EC50 [2] [nM]	Kd [3] [nM]	Activity [4]	IC50 [5] [nM]	Ki [7] [nM]	Structure (SMILES)	IC50 [1] [nM]	also measured
80.8	7.4	Active	1030	–	CC1=CC(C)=[N+]2C1=C(c1ccc(OCCn3cc(CCCOc4cc(C(=O)O)nc5c(C)c6nc(C(=O)O)cc(O)c6cc45)nn3)cc1)c1nc(C)cn1[B-]2(F)F	9.6	–
58.8	17.9	Active	769	–	CC1=CC(C)=[N+]2C1=C(c1ccc(OCCn3cc(CCOCCOc4cc(C(=O)O)nc5c(C)c6nc(C(=O)O)cc(O)c6cc45)nn3)cc1)c1nc(C)cn1[B-]2(F)F	7.8	–
–	–	–	–	51	O=c1oc2c([N+](=O)[O-])c(O)c(Br)cc2cc1-c1nnn[nH]1	–	EC50 [6]: 6 nM
–	–	–	–	332	O=C(O)c1cc(C(=O)O)c2c(n1)C(=O)C(=O)c1cc(C(=O)O)[nH]c1-2 [PYRROLOQUINOLINE QUINONE]	–	–
–	–	–	–	352	O=C(O)c1cc2cc(Br)c(O)c(Br)c2oc1=O	–	–
49.5	3.9	Active	542	–	CC1=CC(C)=[N+]2C1=C(c1ccc(OCCn3cc(CCCCOc4cc(C(=O)O)nc5c(C)c6nc(C(=O)O)cc(O)c6cc45)nn3)cc1)c1nc(C)cn1[B-]2(F)F	9.4	Activity [8]: Active
–	–	–	–	236	COC(=O)c1cnn(-c2ccc(F)cc2F)c1/C=N/NC(=S)NC(C)(C)C	–	–
–	–	–	–	6	Cc1c2[nH]c(C(=O)O)cc(=O)c2cc2c(=O)cc(C(=O)O)[nH]c12	–	–
–	–	–	–	2970	O=C(O)c1cc(=O)c2c(OCC(O)COc3cccc4oc(C(=O)O)cc(=O)c34)cccc2o1 [CROMOLYN]	–	–
42.2	8.3	Active	398	–	CC1=CC(C)=[N+]2C1=C(c1ccc(OCCn3cc(CCCCCOc4cc(C(=O)O)nc5c(C)c6nc(C(=O)O)cc(O)c6cc45)nn3)cc1)c1nc(C)cn1[B-]2(F)F	5.6	–
–	–	–	–	10	COc1ccc(C(=O)Nc2cc(Br)ccc2-c2nnn[nH]2)cc1	–	–
